Measurements pooled from the literature.
Lines come from different studies, so protocols differ.
Target: Histamine H1 receptor (HRH1, Homo sapiens, UniProt P35367)

| SMILES | assay | conditions | endpoint | value |
| --- | --- | --- | --- | --- |
| Clc1ccc2c(C3CCN(CCc4c[nH]c5ccccc45)CC3)c[nH]c2c1 | ligand displacement, radioligand | 10 µM | inhibition | 100% |
| CC(Cc1ccccc1)NCCn1cnc2c1c(=O)n(C)c(=O)n2C (stereo not shown) | ligand displacement, radioligand | 10 µM | inhibition | 12% |
| CCN(CC)CCCC[C@H](NC(=O)[C@H](CC(C)C)NC(=O)[C@H](C)NC(=O)[C@H](Cc1ccccc1)NC(=O)c1ccc(C(C)(C)C)cc1)C(=O)N[C@@H](CO)C(=O)OC | ligand displacement, radioligand | 10 µM | inhibition | -6% |
| Nc1ncc(-c2nc(N3CCOCC3)nc(N3CCOCC3)n2)c(C(F)F)n1 | cell-free assay, radioligand | 10 µM | remaining signal | 99.1% |
| CN1CCC(C(c2ccccc2)c2ccccc2)CC1 | binding | – | kon | 3.33e+06 M⁻¹ s⁻¹ |
| CC(C)N1CCC[C@H]1CNC(=O)c1cn(C2CCCC2)c(=O)c2c1c1ccccc1n2C | ligand displacement, radioligand | 10 µM | inhibition | 22% |
| C[C@H](C(=O)N[C@H]1COc2ccccc2[C@@H]1S(C)(=O)=O)c1ccc(F)cc1 | cell-free assay | 10 µM | inhibition | -5% |
| N#CC1(c2ccccn2)CCN(Cc2cc(C(=O)O)c(=O)n3ccccc23)CC1 | cell-free assay | 10 µM | inhibition | 28.4% |
| COCc1c(-c2cc3cc(C)cc(OC)c3s2)c2c(N)ncnn2c1CN1CCNC(=O)C1 | ligand displacement, radioligand | 10 µM | inhibition | 26% |
| Cc1c(N2CCNCC2)nc2ccc(Br)cc2c1C(=O)NC[C@H](CCC(=O)O)c1ccccc1Cl | ligand displacement | 10 µM | inhibition | 17.5% |
| COc1ccc(S(=O)(=O)N2CCCCC2)cc1C | ligand displacement, radioligand | 10 µM | inhibition | < 30% |
| c1ccc(C(NCCNC(c2ccccc2)c2ccccc2)c2ccccc2)cc1 | cell-free assay | 10 µM | inhibition | 81% |
| COc1ccc(C(=O)NCc2cc(C(C)C)no2)cc1OC1CCN(C)CC1 | ligand displacement, radioligand | 10 µM | inhibition | 37% |
